Data set [1] concerns the target T1, Proteasome Macropain subunit MB1 (Homo sapiens) (UniProt P28074).
T1 sequence (whole entry): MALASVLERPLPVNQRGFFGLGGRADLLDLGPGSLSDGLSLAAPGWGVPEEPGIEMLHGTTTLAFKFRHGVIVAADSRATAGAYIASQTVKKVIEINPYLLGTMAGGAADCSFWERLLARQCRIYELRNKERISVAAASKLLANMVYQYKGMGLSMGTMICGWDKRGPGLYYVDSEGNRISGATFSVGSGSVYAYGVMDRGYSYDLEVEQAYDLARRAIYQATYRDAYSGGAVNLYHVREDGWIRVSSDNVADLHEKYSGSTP
Briefly: Inhibition of biotin-labeled belactosin A binding to human 20S proteasome beta 5 subunit at 100 uM preincubated for 1 hr followed by biotin-labeled belactosin A treatment measured after 1 hr by Western blotting analysis. In short, it runs like this:
(§1)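 Purified human 20S proteasome preincubated 1 h at 37 °C with varying compound levels, then biotin-belactosin A added to 1 µM for a further 1 h. Proteins separated by SDS-PAGE, blotted to PVDF, milk-blocked; biotin-labelled subunits detected with streptavidin-HRP and ECL.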
In general terms: Immunoblotting shows a protein as a band on a membrane.

Data set [2] addresses T2, Proteasome Macropain subunit MB1 (Homo sapiens, UniProt P28074).
T2 sequence (P28074 whole entry): T1 sequence (whole entry)
Briefly: Inhibition of chymotrypsin-like activity of human 20S proteasome beta 5 subunit assessed as hydrolysis of succinyl-LLVY-AMC fluorogenic substrate measured for 1 hr by fluorometric analysis. The essentials: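 Purified human 20S proteasome (0.1 µg) incubated at 37 °C with 50 µM succinyl-LLVY-AMC (CT-L) or 20 µM Z-LLE-AMC (PGPH) and compound at 0.01–10 µM in 25 mM HEPES, 0.5 mM EDTA, 0.03% SDS. IC50 taken from inhibition curve; means of three experiments.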

The next data set deals with HL-60. The experiment in a line: Cytotoxicity against […] human HL60 cells after 48 hrs by MTT assay. In kind it is functional. To be noted: HL-60, 48 h. In short, it runs like this: (§2)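 HEK293 (DMEM) or HL-60 (IMDM) cells, each with 10% FBS plus penicillin/streptomycin, seeded 5×10^3 cells/well in duplicate. Exposed 48 h to compound at […]. MTT reduction read as 560/750 nm absorbance ratio after HCl/2-propanol extraction. CyT50 from inhibition curve; means of triplicate.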

Data set [3] relates to HeLa. The experiment in a line: Inhibition of proteasome in human HeLa cells assessed as accumulation of ubiquitinated proteins at 30 uM after 24 hrs by Western blotting analysis. The data set is classed as cell-based. In short, it runs like this: (§3)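 HeLa cells, 4×10^5 cells/well, treated 24 h with compound; vehicle control 0.25% DMSO. Lysed in Tris–HCl/2% SDS/glycerol buffer with protease and phosphatase inhibitors; 30 µg protein run on SDS-PAGE, PVDF blot probed with anti-ubiquitin (1:200), actin as loading reference, HRP secondary, ECL detection.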

Data set [4] addresses T1, Proteasome Macropain subunit MB1 (Homo sapiens). Briefly: Inhibition of biotin-labeled belactosin A binding to human 20S proteasome beta 5 subunit at 1 to 100 uM preincubated for 1 hr followed by biotin-labeled belactosin A treatment measured after 1 hr by Western blotting analysis. The essentials: as §1
For data set [5], the system named is HeLa. The experiment in a line: Cell cycle arrest in human HeLa cells assessed as accumulation at sub G1 phase at 10 uM after 24 hrs by propidium iodide staining-based flow cytometric analysis (reference value: 2.2%). In kind it is functional. (A flow cytometer gives signals particle by particle.)
The species entered for data set [6] is Homo sapiens. The experiment in a line: Inhibition of calpain (unknown origin) at >10 uM.
Data set [7] deals with HeLa. Briefly: Induction of apoptosis in human HeLa cells assessed as PARP cleavage after 24 hrs by Western blotting analysis. In kind it is functional, cell-based. The essentials:
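HeLa cells seeded 4×10^5 cells/well, incubated 24 h with varying compound concentrations; PARP cleavage detected in lysates by Western blotting.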

The species named for data set [8] is Homo sapiens. Briefly: Inhibition of cathepsin (unknown origin) at >10 uM.
The target in data set [9] is T2, Proteasome Macropain subunit MB1. Briefly: Noncompetitive inhibition of chymotrypsin-like activity of human 20S proteasome beta 5 subunit assessed as hydrolysis of succinyl-LLVY-AMC fluorogenic substrate Lineweaver-Burk plot analysis.
A short description of data set [10]: Inhibition of chymotrypsin-like activity of Saccharomyces cerevisiae 20S proteasome beta 5 subunit.
Data set [11] deals with T3, Proteasome component C5 (Homo sapiens) (UniProt P20618).
T3 sequence (whole entry): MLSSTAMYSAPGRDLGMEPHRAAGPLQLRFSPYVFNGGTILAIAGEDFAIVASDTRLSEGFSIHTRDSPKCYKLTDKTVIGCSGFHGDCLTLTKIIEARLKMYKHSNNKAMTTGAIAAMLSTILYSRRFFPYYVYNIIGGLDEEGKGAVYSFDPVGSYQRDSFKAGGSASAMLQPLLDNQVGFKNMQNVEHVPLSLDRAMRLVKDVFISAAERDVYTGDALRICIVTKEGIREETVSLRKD
The experiment in a line: Inhibition of biotin-labeled belactosin A binding to human 20S proteasome beta 1 subunit preincubated for 1 hr followed by biotin-labeled belactosin A treatment measured after 1 hr by Western blotting analysis. The essentials: as §1

In data set [12] the test system is HeLa. Briefly: Cell cycle arrest in human HeLa cells assessed as accumulation at sub G1 phase at 60 uM after 24 hrs by propidium iodide staining-based flow cytometric analysis (reference value: 2.2%). The data set is classed as functional.
Data set [13] concerns the target T3, Proteasome component C5 (Homo sapiens). Briefly: Inhibition of biotin-labeled belactosin A binding to human 20S proteasome beta 1 subunit at 10 uM preincubated for 1 hr followed by biotin-labeled belactosin A treatment measured after 1 hr by Western blotting analysis. The essentials: as §1
Data set [14] concerns HeLa. Briefly: Induction of apoptosis in human HeLa cells assessed as caspase 3 cleavage at 1 to 30 uM after 24 hrs by Western blotting analysis. The data set is classed as functional, cell-based.
The nature of data set [15]: Cytotoxicity against ER-negative HEK293 cells after 48 hrs by MTT assay. In kind it is cell-based. To be noted: human. The essentials:
as §2
A general note: Formazan colour is commonly taken as a measure of viable cells.

Data set [16] deals with HeLa. Briefly: Inhibition of proteasome in human HeLa cells assessed as accumulation of ubiquitinated proteins at 10 uM after 24 hrs by Western blotting analysis. In kind it is cell-based. In short, it runs like this:
as §3

Data set [17] addresses T3, Proteasome component C5 (Homo sapiens). To be noted: 10 to 20 uM.
Data set [18] addresses T1, Proteasome Macropain subunit MB1 (Homo sapiens). To be noted: 10 to 20 uM.
Data set [19] concerns the target Proteasome Macropain subunit (Homo sapiens) (UniProt P49721). To be noted: 10 to 20 uM.
Data set [20] relates to HeLa. Briefly: Inhibition of proteasome in human HeLa cells assessed as accumulation of ubiquitinated proteins at 60 uM after 24 hrs by Western blotting analysis. The data set is classed as cell-based. The essentials:
as §3

Data set [21] has as its target T1, Proteasome Macropain subunit MB1 (Homo sapiens). The experiment in a line: Inhibition of chymotrypsin-like activity of human 20S proteasome beta 5 subunit assessed as hydrolysis of succinyl-LLVY-AMC fluorogenic substrate at 10 uM measured for 1 hr by fluorometric analysis relative to control. On the set-up: scale not given: the % may be the effect or the level left.

Data set [22] concerns the target T3, Proteasome component C5 (Homo sapiens). The experiment in a line: Inhibition of PGPH-like activity of human 20S proteasome beta 1 subunit assessed as hydrolysis of Z-LLE-AMC fluorogenic substrate at 10 uM measured for 1 hr by fluorometric analysis relative to control. On the set-up: scale not given: the % may be the effect or the level left.
In data set [23] the target is Proteasome Macropain subunit (Homo sapiens) (UniProt P49721). Briefly: Inhibition of trypsin-like activity of human 20S proteasome beta 2 subunit assessed as hydrolysis of Boc-LRR-AMC fluorogenic substrate at 10 uM measured for 1 hr by fluorometric analysis relative to control. The arrangement: scale not given: the % may be the effect or the level left.
Proteasome Macropain subunit (Homo sapiens), sequence (P49721 whole entry): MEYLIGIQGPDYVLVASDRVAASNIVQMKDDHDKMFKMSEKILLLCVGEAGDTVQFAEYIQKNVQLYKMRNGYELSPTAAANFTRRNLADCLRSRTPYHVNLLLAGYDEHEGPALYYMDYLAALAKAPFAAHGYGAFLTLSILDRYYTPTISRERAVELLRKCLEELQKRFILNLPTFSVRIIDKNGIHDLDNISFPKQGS

The structures appear in SMILES notation. Active and inactive are the calls of the source. The calls are words filed in the database; no cut-off is given here. Peptide text beside a SMILES is read from it. * marks the point of attachment. Cbz = O=C(OCc1ccccc1)*

In general, IC50 refers to the concentration at which inhibition is half-maximal. The CC50 is the concentration giving 50% cytotoxicity. The term Ki denotes a measure of affinity in units of concentration, obtained from inhibition or displacement. Take `CCC(=C(c1ccc(OCCN2CCCCCC2)cc1)c1ccc(OCCN2CCCCCC2)cc1)c1ccccc1`: the inhibition entry (in data set [1]; in the data set on HeLa [3]; in [4]; in [13]) was “Active” each time. The figures for the IC50 in [2] and in [10] were 0.64 µM and 1.8 µM, respectively. Besides, in the data set with HL-60, the CC50 amounted to 3.42 µM. For the same molecule, the values for the Activity with HeLa [5], with HeLa [7] and with HeLa [12] were 3.4%, “Dose-dependent effect” and 4.7%, respectively. Besides, the inhibition entry in the data set listed under Homo sapiens [6] and in the data set filed under Homo sapiens [8] was “inactive” each time. Moreover, the Ki in data set [9] came out at 0.58 µM. In addition, the inhibition result in data set [11] was “Dose-dependent effect”. The result in the data set on HeLa [14] was Active. This molecule returned a CC50 at 48 h in [15] of 4.38 µM.

As to `CC(C)C[C@@H](C=O)NC(=O)[C@H](CC(C)C)NC(=O)[C@H](CC(C)C)NC(=O)OCc1ccccc1` [MG-132] (Cbz-Leu-Leu-Leu-aldehyde), the Activity in the data set with HeLa [5] is given as 5.6%. Also, the inhibition entry (in the data set with HeLa [16]; in [17]; in data set [18]; in data set [19]) was “Active” each time.

For the molecule `c1cc(OCCN2CCCCCC2)ccc1Cc1ccc(OCCN2CCCCCC2)cc1`, the inhibition entry (in [1]; in [4]; in the data set on HeLa [20]; in data set [13]) was “Active” in each case. Moreover, the IC50 in data set [2] is 0.67 µM. In the data set on HL-60, this molecule registered a CC50 of 14.5 µM. Further, the Activity entry in the data set on HeLa [7] was “Dose-dependent effect”. Moreover, the inhibition result in data set [11] is “Dose-dependent effect”. The same molecule displayed a CC50 at 48 h in data set [15] of 10.9 µM.

As for `CC/C(=C(\c1ccccc1)c1ccc(OCCN(C)C)cc1)c1ccccc1`, the Activity in data set [21] was found to be 145%; in data set [22] it was 85%; in [23], 112%.

The values are drawn from ChEMBL document CHEMBL3098012, “A novel tamoxifen derivative, ridaifen-F, is a nonpeptidic small-molecule proteasome inhibitor” (Eur J Med Chem, 2014).
